According to ChEMBL document CHEMBL2331168, “Anticonvulsant evaluation of aminoalkanol derivatives of 2- and 4-methylxanthone” (Bioorg Med Chem, 2013):
Calls of active or inactive are those of the source.

Key:
Rattus norvegicus [1] = experiment: Anticonvulsant activity in Sprague-Dawley rat assessed as protection against maximal electroshock-induced seizures at 30 mg/kg, po after 4 hrs; assay type: functional, organism-based; set-up: dose 30 mg/kg
How it was run: (§1)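 Male Sprague-Dawley rats dosed orally at 30 mg/kg and tested at 0.25, 0.5, 1, 2 and 4 h. Seizures were induced by 60 Hz alternating current at 150 mA for 0.2 s through corneal electrodes, after a drop of 0.9% NaCl in each eye. Protection meant abolition of hindlimb tonic extension. Reported as protected/tested, usually 4 rats per time point.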

Rattus norvegicus [2] = experiment: Anticonvulsant activity in Sprague-Dawley rat assessed as protection against maximal electroshock-induced seizures at 30 mg/kg, po after 2 hrs; assay type: functional, organism-based; set-up: dose 30 mg/kg; how it was run: as §1
Rattus norvegicus [3] = experiment: Anticonvulsant activity in Sprague-Dawley rat assessed as protection against maximal electroshock-induced seizures at 30 mg/kg, po after 1 hr; assay type: functional, organism-based; set-up: dose 30 mg/kg; how it was run: as §1
Rattus norvegicus [4] = experiment: Anticonvulsant activity in Sprague-Dawley rat assessed as protection against maximal electroshock-induced seizures at 30 mg/kg, po after 0.5 hrs; assay type: functional, organism-based; set-up: dose 30 mg/kg; how it was run: as §1
Rattus norvegicus [5] = experiment: Anticonvulsant activity in Sprague-Dawley rat assessed as protection against maximal electroshock-induced seizures at 30 mg/kg, po after 0.25 hrs; assay type: functional, organism-based; set-up: dose 30 mg/kg; how it was run: as §1
Mus musculus [6] = experiment: Neurotoxicity in albino mouse assessed as minimal motor impairment at 300 mg/kg, ip after 4 hrs by rotorod test; assay type: toxicity, organism-based; set-up: dose 300 mg/kg, route intraperitoneal; conditions: in vivo
How it was run: (§2)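 Male albino mice (Carworth Farms No. 1) were dosed ip with suspensions in 0.5% methylcellulose and put on a 1 in. knurled rod rotating at 6 rpm at set times after dosing. Neurotoxicity meant failure to stay on the rod for at least 1 min in each of three trials. Scored as impaired/tested.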

Mus musculus [7] = experiment: Neurotoxicity in albino mouse assessed as minimal motor impairment at 100 mg/kg, ip after 4 hrs by rotorod test; assay type: toxicity, organism-based; set-up: dose 100 mg/kg, route intraperitoneal; conditions: in vivo; how it was run: as §2
Mus musculus [8] = experiment: Neurotoxicity in albino mouse assessed as minimal motor impairment at 30 mg/kg, ip after 4 hrs by rotorod test; assay type: toxicity, organism-based; set-up: dose 30 mg/kg, route intraperitoneal; conditions: in vivo; how it was run: as §2
Mus musculus [9] = experiment: Anticonvulsant activity in albino mouse assessed as protection against subcutaneous pentetrazole-induced seizures at 300 mg/kg, ip after 4 hrs; assay type: functional, organism-based; set-up: dose 300 mg/kg
How it was run: (§3)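 Male albino mice (Carworth Farms No. 1) received compound ip in 0.5% methylcellulose, then pentetrazole 85 mg/kg sc in 0.9% NaCl at 0.5 or 4 h. Mice were watched for at least 30 min. Protection meant no threshold seizure, defined as a single clonic spasm lasting at least 5 s. Scored as protected/tested.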

Mus musculus [10] = experiment: Anticonvulsant activity in albino mouse assessed as protection against subcutaneous pentetrazole-induced seizures at 100 mg/kg, ip after 4 hrs; assay type: functional, organism-based; set-up: dose 100 mg/kg; how it was run: as §3
Mus musculus [11] = experiment: Anticonvulsant activity in albino mouse assessed as protection against subcutaneous pentetrazole-induced seizures at 300 mg/kg, ip after 0.5 hrs; assay type: functional, organism-based; set-up: dose 300 mg/kg; how it was run: as §3
Mus musculus [12] = experiment: Anticonvulsant activity in albino mouse assessed as protection against subcutaneous pentetrazole-induced seizures at 30 mg/kg, ip after 4 hrs; assay type: functional, organism-based; set-up: dose 30 mg/kg; how it was run: as §3
Mus musculus [13] = experiment: Anticonvulsant activity in albino mouse assessed as protection against subcutaneous pentetrazole-induced seizures at 100 mg/kg, ip after 0.5 hrs; assay type: functional, organism-based; set-up: dose 100 mg/kg; how it was run: as §3
Mus musculus [14] = experiment: Anticonvulsant activity in albino mouse assessed as protection against subcutaneous pentetrazole-induced seizures at 30 mg/kg, ip after 0.5 hrs; assay type: functional, organism-based; set-up: dose 30 mg/kg; how it was run: as §3
Mus musculus [15] = experiment: Anticonvulsant activity in albino mouse assessed as protection against maximal electroshock-induced seizures at 300 mg/kg, ip after 4 hrs; assay type: functional, organism-based; set-up: dose 300 mg/kg
How it was run: (§4)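 Male albino mice (Carworth Farms No. 1) were given the compound ip as a suspension in 0.5% methylcellulose at 3–300 mg/kg. MES testing was at 0.5 and 4 h, sometimes also at 0.25 and 1 h. Current was 60 Hz, 50 mA, 0.2 s via corneal electrodes, with saline eye drops. Protection meant no hindlimb tonic extension, scored as protected/tested.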

Mus musculus [16] = experiment: Anticonvulsant activity in albino mouse assessed as protection against maximal electroshock-induced seizures at 30 mg/kg, ip after 4 hrs; assay type: functional, organism-based; set-up: dose 30 mg/kg; how it was run: as §4
Mus musculus [17] = experiment: Anticonvulsant activity in albino mouse assessed as protection against maximal electroshock-induced seizures at 300 mg/kg, ip after 0.5 hrs; assay type: functional, organism-based; set-up: dose 300 mg/kg; how it was run: as §4
Mus musculus [18] = experiment: Anticonvulsant activity in albino mouse assessed as protection against maximal electroshock-induced seizures at 30 mg/kg, ip after 0.5 hrs; assay type: functional, organism-based; set-up: dose 30 mg/kg; how it was run: as §4
Rattus norvegicus [19] = experiment: Neurotoxicity in Sprague-Dawley rat assessed as minimal motor impairment at 30 mg/kg, po after 1 hr by rotorod test; conditions: in vivo
Rattus norvegicus [20] = experiment: Neurotoxicity in Sprague-Dawley rat assessed as minimal motor impairment at 30 mg/kg, po after 4 hrs by rotorod test; conditions: in vivo
Rattus norvegicus [21] = experiment: Neurotoxicity in Sprague-Dawley rat assessed as minimal motor impairment at 30 mg/kg, po after 2 hrs by rotorod test; conditions: in vivo
Rattus norvegicus [22] = experiment: Neurotoxicity in Sprague-Dawley rat assessed as minimal motor impairment at 30 mg/kg, po after 0.5 hrs by rotorod test; conditions: in vivo
Rattus norvegicus [23] = experiment: Neurotoxicity in Sprague-Dawley rat assessed as minimal motor impairment at 30 mg/kg, po after 0.25 hrs by rotorod test; conditions: in vivo
Mus musculus [24] = experiment: Neurotoxicity in albino mouse assessed as minimal motor impairment at 100 mg/kg, ip after 0.25 hrs by rotorod test; assay type: toxicity, organism-based; set-up: dose 100 mg/kg, route intraperitoneal; conditions: in vivo; how it was run: as §2
Mus musculus [25] = experiment: Anticonvulsant activity in albino mouse assessed as protection against maximal electroshock-induced seizures at 100 mg/kg, ip after 4 hrs; assay type: functional, organism-based; set-up: dose 100 mg/kg; how it was run: as §4
Mus musculus [26] = experiment: Anticonvulsant activity in albino mouse assessed as protection against maximal electroshock-induced seizures at 100 mg/kg, ip after 1 hr; assay type: functional, organism-based; set-up: dose 100 mg/kg; how it was run: as §4
Mus musculus [27] = experiment: Anticonvulsant activity in albino mouse assessed as protection against maximal electroshock-induced seizures at 100 mg/kg, ip after 0.5 hrs; assay type: functional, organism-based; set-up: dose 100 mg/kg; how it was run: as §4
Mus musculus [28] = experiment: Neurotoxicity in albino mouse assessed as minimal motor impairment at 30 mg/kg, ip after 0.5 hrs by rotorod test; assay type: toxicity, organism-based; set-up: dose 30 mg/kg, route intraperitoneal; conditions: in vivo; how it was run: as §2
Mus musculus [29] = experiment: Protective index, ratio TD50 for albino mouse to ED50 for albino mouse by subcutaneous pentetrazole-induced seizure test after 1 hr; assay type: functional
Mus musculus [30] = experiment: Anticonvulsant activity in ip dosed albino mouse assessed as protection against subcutaneous pentetrazole-induced seizures after 1 hr; assay type: functional
Mus musculus [31] = organism: Mus musculus; experiment: Protective index, ratio TD50 for albino mouse to ED50 for albino mouse by maximal electroshock-induced seizure test after 1 hr; assay type: functional
How it was run: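 Protective index was calculated as mouse ip TD50 (rotorod) divided by mouse ip MES ED50, both obtained by quantitative dose-response testing at the stated post-dose time.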

Mus musculus [32] = experiment: Anticonvulsant activity in ip dosed albino mouse assessed as protection against maximal electroshock-induced seizures after 1 hr; assay type: functional
How it was run: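 ED50, with 95% confidence intervals, was the ip dose protecting 50% of mice in the MES test. It was measured at the stated post-dose time in male albino mice given suspensions in 0.5% methylcellulose. MES used 60 Hz, 50 mA, 0.2 s corneal stimulation, and the endpoint was abolition of hindlimb tonic extension.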

[33] = Neurotoxicity in ip dosed albino mouse assessed as minimal motor impairment after 1 hr by rotorod test; assay type: toxicity, organism-based; conditions: in vivo
How it was run: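 TD50, with 95% confidence intervals, was the ip dose causing neurotoxicity in 50% of male albino mice. Deficit was judged on the rotorod: a 1 in. knurled rod at 6 rpm, where failure to hold on for 1 min in each of three trials counted as deficit. Read at the stated time after dosing.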

| Compound | Activity (Rattus norvegicus [2]) | Activity (Rattus norvegicus [4]) | Activity (Rattus norvegicus [5]) | Activity (Mus musculus [6]) | Activity (Mus musculus [7]) | Activity (Mus musculus [8]) | Activity (Mus musculus [9]) | Activity (Mus musculus [10]) | Activity (Mus musculus [11]) | Activity (Mus musculus [12]) | Activity (Mus musculus [13]) | Activity (Mus musculus [14]) | Activity (Mus musculus [15]) | Activity (Mus musculus [16]) | Activity (Mus musculus [17]) | Activity (Mus musculus [18]) | Activity (Rattus norvegicus [19]) | Activity (Rattus norvegicus [20]) | Activity (Rattus norvegicus [21]) | Activity (Rattus norvegicus [22]) | also measured |
| --- | --- | --- | --- | --- | --- | --- | --- | --- | --- | --- | --- | --- | --- | --- | --- | --- | --- | --- | --- | --- | --- |
| CN(Cc1ccc2oc3ccc(Cl)cc3c(=O)c2c1)C(C)(C)CO | inactive | inactive | inactive | Non-toxic | Non-toxic | Non-toxic | inactive | inactive | inactive | inactive | inactive | inactive | Active | inactive | Active | inactive | Non-toxic | Non-toxic | Non-toxic | Non-toxic | Activity (Rattus norvegicus [1]): inactive; Activity (Rattus norvegicus [3]): inactive; Activity (Rattus norvegicus [23]): Non-toxic |
| CC(C)(CO)NCc1ccc2oc3ccc(Cl)cc3c(=O)c2c1 |  |  |  | Non-toxic | Non-toxic |  | inactive | inactive | inactive | inactive | inactive | inactive | Active | inactive | Active | inactive |  |  |  |  | Activity (Mus musculus [24]): Non-toxic; Activity (Mus musculus [25]): inactive; Activity (Mus musculus [26]): inactive; Activity (Mus musculus [27]): inactive; Activity (Mus musculus [28]): Non-toxic |
| CC[C@H](CO)NCc1ccc2oc3cc(OC)ccc3c(=O)c2c1 | inactive | inactive | inactive | Non-toxic | Non-toxic | Non-toxic | inactive | inactive | inactive | inactive | inactive | inactive | Active | inactive | Active | inactive | Non-toxic | Non-toxic | Non-toxic | Non-toxic | Ratio TD50/ED50 (Mus musculus [29]): <1.54; ED50 (Mus musculus [30]): > 175 mg/kg; Ratio TD50/ED50 (Mus musculus [31]): 2.51; ED50 (Mus musculus [32]): 107 mg/kg; TD50 at 1 h [33]: 269 mg/kg; Activity (Mus musculus [27]): Active; Activity (Mus musculus [28]): Non-toxic; Activity (Rattus norvegicus [23]): Non-toxic |
